# How the values were obtained:
# [1] = AUClast in C57 Black mouse liver at 10 mg/kg, iv; format: ADME, organism-based; design: time 0 - last, route intravenous, dose 10 mg/kg
# Procedure, shortened: (§1)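 Male C57BL/6 mice were given a single 10 mg/kg dose either intravenously or orally. The oral and IV solutions were formulated in 10% DMSO, 10% cremaphor and 80% saline. Concentrations in plasma and in the tissues collected were determined after dosing, with n = 3 per route. Values are given as mean ± SEM.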
# [2] = target: CYP2C19 (Homo sapiens, UniProt P33261); assay: Inhibition of human CYP2C19 using fluorogenic substrate incubated for 60 mins in presence of NADPH by fluorescence assay relative to control; format: ADME; settings: probe fluorogenic substrate
# Sequence of CYP2C19 (P33261 whole entry): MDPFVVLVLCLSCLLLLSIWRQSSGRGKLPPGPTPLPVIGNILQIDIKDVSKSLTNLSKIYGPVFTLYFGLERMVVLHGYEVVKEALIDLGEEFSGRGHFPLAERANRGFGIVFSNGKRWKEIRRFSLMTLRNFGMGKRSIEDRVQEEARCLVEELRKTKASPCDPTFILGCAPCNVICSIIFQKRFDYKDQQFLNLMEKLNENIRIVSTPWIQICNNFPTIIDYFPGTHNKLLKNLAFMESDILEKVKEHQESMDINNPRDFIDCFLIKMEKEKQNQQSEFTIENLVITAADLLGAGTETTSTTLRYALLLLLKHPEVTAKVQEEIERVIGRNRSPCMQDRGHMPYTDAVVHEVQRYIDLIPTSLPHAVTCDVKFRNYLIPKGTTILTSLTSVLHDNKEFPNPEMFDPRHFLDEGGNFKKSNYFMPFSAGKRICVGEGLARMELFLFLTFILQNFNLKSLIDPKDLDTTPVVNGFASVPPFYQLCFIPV
# Procedure, shortened: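 Baculosomes each expressing a single cDNA-derived human P450 isozyme were incubated with compound at 10 µM, a fluorogenic substrate and NADPH. Incubation was at 37 °C for at least 60 min before fluorescence was read, n = 3.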
# [3] = Half life in C57 Black mouse brain at 10 mg/kg, iv; format: ADME, organism-based; procedure, shortened: as §1
# [4] = Half life in C57 Black mouse kidney at 10 mg/kg, po; format: ADME, organism-based
# Procedure, shortened: (§2)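 Male C57BL/6 mice (n = 3) dosed at 10 mg/kg by IV or oral (PO) route. Dosing solutions were formulated in 10% DMSO, 10% cremaphor and 80% saline. Compound levels were measured in plasma and tissues over time, and values are given as mean ± SEM.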
# [5] = AUCinfinity in C57 Black mouse kidney at 10 mg/kg, po; format: ADME, organism-based; design: route oral, time infinity, dose 10 mg/kg; procedure, shortened: as §1
# [6] = Efflux ratio of apparent permeability in MDCK-MDR1 cells at 10 uM after 30 mins by LC-MS/MS analysis; format: ADME, cell-based, Canis lupus familiaris; settings: dog
# Procedure, shortened: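 hMDR1-MDCK monolayers on filters; compound at 10 µM final in DMEM (from 10 mM DMSO stock) with 10 µM propranolol internal standard in donor. Transfer measured apical-to-basolateral and basolateral-to-apical over 30 min; receiver samples by LC-MS/MS; n = 3.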
# [7] = Cmax in C57 Black mouse plasma at 10 mg/kg, po; format: ADME, organism-based; design: route oral, dose 10 mg/kg; procedure, shortened: as §1
# [8] = Half life in mouse hepatocytes at 1 uM up to 120 mins by HPLC-MS/MS analysis; format: ADME, cell-based, Hepatocyte
# [9] = Volume of distribution in C57 Black mouse kidney at 10 mg/kg, iv; format: ADME, organism-based; procedure, shortened: as §2
# [10] = Tmax in C57 Black mouse spleen at 10 mg/kg, iv; format: ADME, organism-based; procedure, shortened: as §2
# [11] = AUClast in C57 Black mouse brain at 10 mg/kg, iv; format: ADME, organism-based; design: time 0 - last, route intravenous, dose 10 mg/kg; procedure, shortened: as §1
# [12] = Half life in mouse plasma at 1 uM after 60 to 120 mins by HPLC-MS/MS analysis; format: ADME, cell-free; settings: time 60-120 min
# Procedure, shortened: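 Buffer containing test compound at 1 µM was mixed with human or mouse blood plasma and incubated at 37 °C for 60–120 min. Parent compound remaining gave the plasma half-life and the percentage stable at 2 h.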
# [13] = AUCall in C57 Black mouse muscle at 10 mg/kg, iv; format: ADME, organism-based, Muscle tissue; design: dose 10 mg/kg; procedure, shortened: as §1
# [14] = Tmax in C57 Black mouse plasma at 10 mg/kg, po; format: ADME, organism-based; procedure, shortened: as §2
# [15] = Protein binding mouse serum at 1 uM after 60 to 120 mins by HPLC-MS/MS analysis; format: ADME, cell-free; settings: time 60-120 min, read-out: PB (converted)
# [16] = Volume of distribution in C57 Black mouse spleen at 10 mg/kg, iv; format: ADME, organism-based; procedure, shortened: as §2
# [17] = Clearance in C57 Black mouse plasma at 10 mg/kg, iv; format: ADME, organism-based; settings: in vivo; procedure, shortened: as §1
# [18] = AUCinfinity in C57 Black mouse spleen at 10 mg/kg, po; format: ADME, organism-based; design: time infinity, route oral, dose 10 mg/kg; procedure, shortened: as §1
# [19] = Tmax in C57 Black mouse spleen at 10 mg/kg, po; format: ADME, organism-based; procedure, shortened: as §2
compound,measurement,setting,value
O=C(CCCc1cccs1)N1CCN(c2ccc(C(F)(F)F)cc2)CC1,AUC(0-t),[1],487 ng·h/mL
same,inhibition at 1 h,[2],75.5%
same,half-life,[3],30 min
same,half-life,[4],34.2 min
same,AUC(0-inf),[5],1280 ng·h/mL
same,"efflux ratio at 0.5 h, 10 µM",[6],0.9
same,Cmax,[7],787 ng/mL
same,half-life at 1 µM,[8],126 min
same,Vd,[9],3.06 L/kg
same,Tmax,[10],1.8 min
same,AUC(0-t),[11],246 ng·h/mL
same,half-life at 1 µM,[12],327 min
same,AUC,[13],77.3 ng·h/mL
same,Tmax,[14],15 min
same,fraction unbound at 1 µM,[15],0.0052
same,Vd,[16],3.19 L/kg
same,CL,[17],68.37 mL/min/kg
same,AUC(0-inf),[18],1270 ng·h/mL
same,Tmax,[19],15 min

# Source: ChEMBL document CHEMBL4765370, “Design, synthesis, and biological evaluation of aryl piperazines with potential as antidiabetic agents via the stimulation of glucose uptake and inhibition of NADH:ubiquinone oxidoreductase” (Eur J Med Chem, 2020)
